Experimental data taken from ChEMBL document CHEMBL3769341, “Discovery and Characterization of GSK2801, a Selective Chemical Probe for the Bromodomains BAZ2A and BAZ2B” (J Med Chem, 2016).
Calls of active or inactive are those of the source. No cut-off for these calls is given here.

Assays:
[1] = molecular target: Protein polybromo-1 (Homo sapiens) (UniProt Q86U86); test: Binding affinity to biotinylated PB1 bromodomain-2 (unknown origin) expressed in Escherichia coli at 0.2 to 1 uM by Biolayer Interferometric analysis
Protein polybromo-1 (Homo sapiens), sequence (Q86U86 whole entry, the tested form may be a part): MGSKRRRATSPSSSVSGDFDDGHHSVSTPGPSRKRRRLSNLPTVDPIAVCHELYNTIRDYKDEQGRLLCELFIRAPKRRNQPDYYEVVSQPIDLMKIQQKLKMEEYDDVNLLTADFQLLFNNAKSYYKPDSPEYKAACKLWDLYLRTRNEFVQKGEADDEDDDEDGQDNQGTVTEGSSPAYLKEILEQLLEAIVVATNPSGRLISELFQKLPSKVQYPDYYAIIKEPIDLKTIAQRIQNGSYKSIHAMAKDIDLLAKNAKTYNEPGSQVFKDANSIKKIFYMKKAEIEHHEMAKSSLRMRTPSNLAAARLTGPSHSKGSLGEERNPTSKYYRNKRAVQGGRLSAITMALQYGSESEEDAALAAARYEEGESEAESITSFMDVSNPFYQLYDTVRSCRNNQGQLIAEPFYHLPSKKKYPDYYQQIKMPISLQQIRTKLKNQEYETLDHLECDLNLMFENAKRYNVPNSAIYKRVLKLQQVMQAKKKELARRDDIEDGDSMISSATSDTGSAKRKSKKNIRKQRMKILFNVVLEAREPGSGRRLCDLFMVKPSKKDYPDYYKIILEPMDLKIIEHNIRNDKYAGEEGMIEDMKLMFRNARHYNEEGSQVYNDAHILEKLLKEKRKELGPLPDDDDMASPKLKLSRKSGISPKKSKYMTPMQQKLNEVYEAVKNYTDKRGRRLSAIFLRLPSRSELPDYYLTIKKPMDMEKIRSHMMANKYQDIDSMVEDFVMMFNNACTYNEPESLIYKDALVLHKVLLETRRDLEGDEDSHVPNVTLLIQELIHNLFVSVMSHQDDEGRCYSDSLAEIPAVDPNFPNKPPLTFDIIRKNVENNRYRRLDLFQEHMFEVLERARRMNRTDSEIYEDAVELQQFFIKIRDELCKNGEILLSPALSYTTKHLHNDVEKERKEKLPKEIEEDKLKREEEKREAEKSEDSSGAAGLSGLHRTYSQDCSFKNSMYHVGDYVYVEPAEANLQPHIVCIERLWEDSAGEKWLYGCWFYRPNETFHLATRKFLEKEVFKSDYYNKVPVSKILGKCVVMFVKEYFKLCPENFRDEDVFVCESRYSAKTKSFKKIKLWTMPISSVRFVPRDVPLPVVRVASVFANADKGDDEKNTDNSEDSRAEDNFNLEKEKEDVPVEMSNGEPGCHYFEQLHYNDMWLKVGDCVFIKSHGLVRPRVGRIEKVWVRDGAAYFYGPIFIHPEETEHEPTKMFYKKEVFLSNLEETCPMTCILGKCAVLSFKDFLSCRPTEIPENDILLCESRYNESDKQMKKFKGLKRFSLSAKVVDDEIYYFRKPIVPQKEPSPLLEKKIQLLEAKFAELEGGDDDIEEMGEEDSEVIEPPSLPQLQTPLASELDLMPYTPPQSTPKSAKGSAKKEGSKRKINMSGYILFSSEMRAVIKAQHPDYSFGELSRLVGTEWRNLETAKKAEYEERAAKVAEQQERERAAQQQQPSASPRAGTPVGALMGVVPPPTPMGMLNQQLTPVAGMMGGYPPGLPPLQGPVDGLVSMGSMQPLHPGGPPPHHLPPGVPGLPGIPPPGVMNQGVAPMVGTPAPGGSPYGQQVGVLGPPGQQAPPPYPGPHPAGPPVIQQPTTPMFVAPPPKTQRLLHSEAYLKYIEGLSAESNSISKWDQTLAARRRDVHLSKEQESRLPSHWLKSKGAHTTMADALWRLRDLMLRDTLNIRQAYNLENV
Method in brief: (§1)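 Bromodomains carrying a BirA biotin ligase targeting sequence, coexpressed with BirA in bacteria to give homogeneous in vivo biotin labelling, checked by mass spectrometry. Biotinylated proteins probed by biolayer interferometry with compound at two concentrations, 0.2 and 1.0 μM.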

[2] = molecular target: Bromodomain and WD repeat-containing protein 1 (Homo sapiens) (UniProt Q9NSI6); test: Binding affinity to biotinylated WDR9 (unknown origin) expressed in Escherichia coli at 0.2 to 1 uM by Biolayer Interferometric analysis; method in brief: as §1
[3] = molecular target: Transcription initiation factor TFIID subunit 1 (Homo sapiens) (UniProt P21675); test: Binding affinity to biotinylated TAF1 bromodomain-2 (unknown origin) expressed in Escherichia coli at 0.2 to 1 uM by Biolayer Interferometric analysis; method in brief: as §1
Transcription initiation factor TFIID subunit 1 (Homo sapiens), sequence (P21675 whole entry): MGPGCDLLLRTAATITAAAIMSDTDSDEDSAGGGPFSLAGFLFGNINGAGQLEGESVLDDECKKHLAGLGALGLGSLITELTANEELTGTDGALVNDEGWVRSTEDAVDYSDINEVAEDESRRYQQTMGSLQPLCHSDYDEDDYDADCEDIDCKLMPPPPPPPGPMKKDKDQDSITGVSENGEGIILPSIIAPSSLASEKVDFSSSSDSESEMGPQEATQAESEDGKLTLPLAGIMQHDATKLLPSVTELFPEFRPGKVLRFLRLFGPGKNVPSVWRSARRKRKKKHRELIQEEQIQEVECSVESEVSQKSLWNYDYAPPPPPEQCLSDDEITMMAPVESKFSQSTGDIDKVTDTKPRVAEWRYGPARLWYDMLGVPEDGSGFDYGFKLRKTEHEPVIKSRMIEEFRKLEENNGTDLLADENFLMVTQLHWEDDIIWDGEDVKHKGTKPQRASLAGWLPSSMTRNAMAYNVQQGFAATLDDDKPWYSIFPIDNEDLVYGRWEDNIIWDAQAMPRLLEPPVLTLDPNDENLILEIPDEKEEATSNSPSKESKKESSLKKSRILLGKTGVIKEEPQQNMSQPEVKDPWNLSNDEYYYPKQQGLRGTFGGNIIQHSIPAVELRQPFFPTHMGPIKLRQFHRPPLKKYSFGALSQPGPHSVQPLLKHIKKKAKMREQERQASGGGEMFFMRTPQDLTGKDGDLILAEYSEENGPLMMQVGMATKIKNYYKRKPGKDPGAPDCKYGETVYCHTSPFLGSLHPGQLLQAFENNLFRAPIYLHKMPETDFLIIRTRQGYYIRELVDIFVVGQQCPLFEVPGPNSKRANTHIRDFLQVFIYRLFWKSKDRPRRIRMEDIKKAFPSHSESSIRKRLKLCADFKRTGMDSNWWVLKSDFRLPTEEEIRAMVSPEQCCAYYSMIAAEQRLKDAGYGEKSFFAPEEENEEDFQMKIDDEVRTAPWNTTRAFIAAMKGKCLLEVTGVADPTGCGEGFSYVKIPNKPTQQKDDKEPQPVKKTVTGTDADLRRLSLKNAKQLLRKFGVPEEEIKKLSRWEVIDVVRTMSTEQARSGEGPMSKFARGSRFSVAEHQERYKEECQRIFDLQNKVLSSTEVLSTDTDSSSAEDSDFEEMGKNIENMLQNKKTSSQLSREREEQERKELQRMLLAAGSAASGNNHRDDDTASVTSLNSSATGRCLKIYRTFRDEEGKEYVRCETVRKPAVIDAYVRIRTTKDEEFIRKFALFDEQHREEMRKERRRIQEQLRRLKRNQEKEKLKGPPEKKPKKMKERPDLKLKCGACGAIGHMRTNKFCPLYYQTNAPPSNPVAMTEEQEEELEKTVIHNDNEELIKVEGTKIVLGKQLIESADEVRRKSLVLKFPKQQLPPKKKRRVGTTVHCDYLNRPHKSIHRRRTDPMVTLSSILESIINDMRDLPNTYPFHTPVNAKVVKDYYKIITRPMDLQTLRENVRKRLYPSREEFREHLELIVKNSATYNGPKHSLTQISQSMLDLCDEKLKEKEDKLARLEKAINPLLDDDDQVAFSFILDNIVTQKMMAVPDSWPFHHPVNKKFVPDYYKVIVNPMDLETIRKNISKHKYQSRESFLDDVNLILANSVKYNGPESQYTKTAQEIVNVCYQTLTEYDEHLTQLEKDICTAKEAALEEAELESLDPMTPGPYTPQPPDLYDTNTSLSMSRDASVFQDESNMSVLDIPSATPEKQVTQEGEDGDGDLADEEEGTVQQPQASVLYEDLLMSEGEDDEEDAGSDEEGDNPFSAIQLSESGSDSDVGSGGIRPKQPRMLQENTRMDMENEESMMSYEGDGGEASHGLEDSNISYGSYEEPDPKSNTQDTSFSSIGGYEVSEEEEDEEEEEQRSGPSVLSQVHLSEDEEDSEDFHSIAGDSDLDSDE

[4] = molecular target: Protein polybromo-1 (Homo sapiens) (UniProt Q86U86); test: Binding affinity to biotinylated PB1 bromodomain-6 (unknown origin) expressed in Escherichia coli at 0.2 to 1 uM by Biolayer Interferometric analysis; method in brief: as §1
[5] = molecular target: Transcription initiation factor TFIID subunit 1 (Homo sapiens) (UniProt P21675); test: Binding affinity to biotinylated TAF1 bromodomain-1 (unknown origin) expressed in Escherichia coli at 0.2 to 1 uM by Biolayer Interferometric analysis; method in brief: as §1
[6] = molecular target: Bromodomain testis-specific protein (Homo sapiens) (UniProt Q58F21); test: Binding affinity to biotinylated BRDT bromodomain-1 (unknown origin) expressed in Escherichia coli at 0.2 to 1 uM by Biolayer Interferometric analysis; method in brief: as §1
[7] = molecular target: SWI/SNF-related matrix-associated actin-dependent regulator of chromatin subfamily A member 2 (Homo sapiens) (UniProt P51531); test: Binding affinity to biotinylated SMARCA2 (unknown origin) expressed in Escherichia coli at 0.2 to 1 uM by Biolayer Interferometric analysis; method in brief: as §1
[8] = molecular target: Histone-lysine N-methyltransferase ASH1L (Homo sapiens) (UniProt Q9NR48); test: Binding affinity to biotinylated ASH1L bromodomain (unknown origin) expressed in Escherichia coli at 0.2 to 1 uM by Biolayer Interferometric analysis; method in brief: as §1
[9] = molecular target: Protein polybromo-1 (Homo sapiens) (UniProt Q86U86); test: Binding affinity to biotinylated PB1 bromodomain-4 (unknown origin) expressed in Escherichia coli at 0.2 to 1 uM by Biolayer Interferometric analysis; method in brief: as §1
[10] = molecular target: ATPase family AAA domain-containing protein 2 (Homo sapiens) (UniProt Q6PL18); test: Binding affinity to biotinylated ATAD2 (unknown origin) expressed in Escherichia coli at 0.2 to 1 uM by Biolayer Interferometric analysis; method in brief: as §1
[11] = molecular target: Protein polybromo-1 (Homo sapiens) (UniProt Q86U86); test: Binding affinity to biotinylated PB1 bromodomain-1 (unknown origin) expressed in Escherichia coli at 0.2 to 1 uM by Biolayer Interferometric analysis; method in brief: as §1
[12] = molecular target: Bromodomain-containing protein 3 (Homo sapiens) (UniProt Q15059); test: Binding affinity to biotinylated BRD3 bromodomain-1 (unknown origin) expressed in Escherichia coli at 0.2 to 1 uM by Biolayer Interferometric analysis; method in brief: as §1
Bromodomain-containing protein 3 (Homo sapiens), sequence (Q15059 2-726 limits assumed): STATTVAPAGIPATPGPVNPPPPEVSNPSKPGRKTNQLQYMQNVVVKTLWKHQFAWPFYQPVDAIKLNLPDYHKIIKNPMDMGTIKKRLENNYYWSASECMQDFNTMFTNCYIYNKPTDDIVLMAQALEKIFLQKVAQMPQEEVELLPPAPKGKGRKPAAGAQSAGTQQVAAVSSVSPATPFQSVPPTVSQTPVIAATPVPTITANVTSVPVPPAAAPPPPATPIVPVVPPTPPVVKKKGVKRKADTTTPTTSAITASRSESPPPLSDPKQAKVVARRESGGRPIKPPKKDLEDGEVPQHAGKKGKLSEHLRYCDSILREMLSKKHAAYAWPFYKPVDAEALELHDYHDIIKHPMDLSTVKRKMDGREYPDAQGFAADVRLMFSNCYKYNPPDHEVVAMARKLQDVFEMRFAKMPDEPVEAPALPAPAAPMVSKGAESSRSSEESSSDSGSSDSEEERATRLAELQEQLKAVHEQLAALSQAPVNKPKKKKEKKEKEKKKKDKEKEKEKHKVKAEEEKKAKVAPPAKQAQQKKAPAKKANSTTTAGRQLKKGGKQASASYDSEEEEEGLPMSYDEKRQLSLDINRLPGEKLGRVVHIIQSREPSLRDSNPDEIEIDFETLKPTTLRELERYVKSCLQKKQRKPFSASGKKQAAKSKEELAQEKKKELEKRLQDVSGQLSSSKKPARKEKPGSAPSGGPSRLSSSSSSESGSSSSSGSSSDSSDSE

[13] = molecular target: Bromodomain testis-specific protein (Homo sapiens) (UniProt Q58F21); test: Binding affinity to biotinylated BRDT bromodomain-2 (unknown origin) expressed in Escherichia coli at 0.2 to 1 uM by Biolayer Interferometric analysis; method in brief: as §1
[14] = molecular target: Protein polybromo-1 (Homo sapiens) (UniProt Q86U86); test: Binding affinity to biotinylated PB1 bromodomain-5 (unknown origin) expressed in Escherichia coli at 0.2 to 1 uM by Biolayer Interferometric analysis; method in brief: as §1
[15] = molecular target: Bromodomain adjacent to zinc finger domain protein 2B (Homo sapiens) (UniProt Q9UIF8); test: Binding affinity to biotinylated C-terminal Avi/His-TEV-tagged BAZ2B (unknown origin) expressed in Escherichia coli at 0.2 to 1 uM by Biolayer Interferometric analysis; method in brief: as §1
[16] = molecular target: SWI/SNF-related matrix-associated actin-dependent regulator of chromatin subfamily A member 4 (Homo sapiens) (UniProt P51532); test: Binding affinity to biotinylated SMARCA4 (unknown origin) expressed in Escherichia coli at 0.2 to 1 uM by Biolayer Interferometric analysis; method in brief: as §1
[17] = molecular target: Transcription initiation factor TFIID subunit 1-like (Homo sapiens) (UniProt Q8IZX4); test: Binding affinity to biotinylated TAF1L bromodomain-1 (unknown origin) expressed in Escherichia coli at 0.2 to 1 uM by Biolayer Interferometric analysis; method in brief: as §1
[18] = molecular target: Nucleosome-remodeling factor subunit BPTF (Homo sapiens) (UniProt Q12830); test: Binding affinity to biotinylated FALZ (unknown origin) expressed in Escherichia coli at 0.2 to 1 uM by Biolayer Interferometric analysis; method in brief: as §1
[19] = molecular target: Histone acetyltransferase KAT2A (Homo sapiens) (UniProt Q92830); test: Binding affinity to biotinylated GCN5L2 (unknown origin) expressed in Escherichia coli at 0.2 to 1 uM by Biolayer Interferometric analysis; method in brief: as §1
[20] = molecular target: CREB-binding protein (Homo sapiens) (UniProt Q92793); test: Binding affinity to biotinylated CREBBP (unknown origin) expressed in Escherichia coli at 0.2 to 1 uM by Biolayer Interferometric analysis; method in brief: as §1
[21] = molecular target: Bromodomain-containing protein 1 (Homo sapiens) (UniProt O95696); test: Binding affinity to biotinylated BRD1 (unknown origin) expressed in Escherichia coli at 0.2 to 1 uM by Biolayer Interferometric analysis; method in brief: as §1
[22] = molecular target: Bromodomain-containing protein 2 (Homo sapiens) (UniProt P25440); test: Binding affinity to biotinylated BRD2 bromodomain-2 (unknown origin) expressed in Escherichia coli at 0.2 to 1 uM by Biolayer Interferometric analysis; method in brief: as §1
Bromodomain-containing protein 2 (Homo sapiens), sequence (P25440 whole entry, looked up): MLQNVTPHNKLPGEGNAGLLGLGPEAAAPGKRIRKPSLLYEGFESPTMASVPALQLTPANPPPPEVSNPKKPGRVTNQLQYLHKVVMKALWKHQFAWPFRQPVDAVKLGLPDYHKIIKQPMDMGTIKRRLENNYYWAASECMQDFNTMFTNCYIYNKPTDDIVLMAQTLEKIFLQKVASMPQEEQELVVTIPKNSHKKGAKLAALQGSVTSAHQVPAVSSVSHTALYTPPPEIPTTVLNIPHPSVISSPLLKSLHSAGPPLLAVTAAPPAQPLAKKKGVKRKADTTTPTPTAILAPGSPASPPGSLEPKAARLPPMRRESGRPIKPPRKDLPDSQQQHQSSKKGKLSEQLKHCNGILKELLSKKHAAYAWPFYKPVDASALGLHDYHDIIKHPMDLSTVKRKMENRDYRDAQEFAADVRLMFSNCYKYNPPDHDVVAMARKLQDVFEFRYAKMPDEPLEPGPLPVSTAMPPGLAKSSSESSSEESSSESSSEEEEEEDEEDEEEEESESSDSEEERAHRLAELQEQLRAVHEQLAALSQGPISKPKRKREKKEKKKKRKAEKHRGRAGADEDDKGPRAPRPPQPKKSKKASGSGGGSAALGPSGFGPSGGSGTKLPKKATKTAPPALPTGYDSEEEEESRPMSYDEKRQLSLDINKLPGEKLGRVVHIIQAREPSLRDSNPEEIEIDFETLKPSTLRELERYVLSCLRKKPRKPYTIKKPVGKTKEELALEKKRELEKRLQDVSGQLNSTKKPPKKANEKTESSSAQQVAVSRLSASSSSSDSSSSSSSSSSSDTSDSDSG

[23] = molecular target: Bromodomain-containing protein 4 (Homo sapiens) (UniProt O60885); test: Binding affinity to biotinylated BRD4 bromodomain-1 (unknown origin) expressed in Escherichia coli at 0.2 to 1 uM by Biolayer Interferometric analysis; method in brief: as §1
[24] = molecular target: Bromodomain-containing protein 7 (Homo sapiens) (UniProt Q9NPI1); test: Binding affinity to biotinylated BRD7 (unknown origin) expressed in Escherichia coli at 0.2 to 1 uM by Biolayer Interferometric analysis; method in brief: as §1
[25] = molecular target: Bromodomain-containing protein 4 (Homo sapiens) (UniProt O60885); test: Binding affinity to biotinylated BRD4 bromodomain-2 (unknown origin) expressed in Escherichia coli at 0.2 to 1 uM by Biolayer Interferometric analysis; method in brief: as §1
[26] = molecular target: Bromodomain-containing protein 3 (Homo sapiens) (UniProt Q15059); test: Binding affinity to biotinylated BRD3 bromodomain-2 (unknown origin) expressed in Escherichia coli at 0.2 to 1 uM by Biolayer Interferometric analysis; method in brief: as §1
[27] = molecular target: Histone acetyltransferase KAT2B (Homo sapiens) (UniProt Q92831); test: Binding affinity to biotinylated PCAF (unknown origin) expressed in Escherichia coli at 0.2 to 1 uM by Biolayer Interferometric analysis; method in brief: as §1
Peregrin (Homo sapiens) = Peregrin (Homo sapiens) (UniProt P55201); test: Binding affinity to biotinylated BRPF1 bromodomain-1 (unknown origin) expressed in Escherichia coli at 0.2 to 1 uM by Biolayer Interferometric analysis; method in brief: as §1
[28] = molecular target: PH-interacting protein (Homo sapiens) (UniProt Q8WWQ0); test: Binding affinity to biotinylated PHIP (unknown origin) expressed in Escherichia coli at 0.2 to 1 uM by Biolayer Interferometric analysis; method in brief: as §1
[29] = molecular target: Transcription intermediary factor 1-beta (Homo sapiens) (UniProt Q13263); test: Binding affinity to biotinylated TRIM28 (unknown origin) expressed in Escherichia coli at 0.2 to 1 uM by Biolayer Interferometric analysis; method in brief: as §1
[30] = molecular target: Transcription intermediary factor 1-alpha (Homo sapiens) (UniProt O15164); test: Binding affinity to biotinylated TIF1 bromodomain-1 (unknown origin) expressed in Escherichia coli at 0.2 to 1 uM by Biolayer Interferometric analysis; method in brief: as §1
[31] = molecular target: Histone acetyltransferase p300 (Homo sapiens) (UniProt Q09472); test: Binding affinity to biotinylated EP300 (unknown origin) expressed in Escherichia coli at 0.2 to 1 uM by Biolayer Interferometric analysis; method in brief: as §1
[32] = molecular target: ATPase family AAA domain-containing protein 2B (Homo sapiens) (UniProt Q9ULI0); test: Binding affinity to biotinylated KIAA1240 (unknown origin) expressed in Escherichia coli at 0.2 to 1 uM by Biolayer Interferometric analysis; method in brief: as §1
[33] = molecular target: Chromatin remodeling regulator CECR2 (Homo sapiens) (UniProt Q9BXF3); test: Binding affinity to biotinylated CECR2 (unknown origin) expressed in Escherichia coli at 0.2 to 1 uM by Biolayer Interferometric analysis; method in brief: as §1
[34] = molecular target: Bromodomain-containing protein 2 (Homo sapiens) (UniProt P25440); test: Binding affinity to biotinylated BRD2 bromodomain-1 (unknown origin) expressed in Escherichia coli at 0.2 to 1 uM by Biolayer Interferometric analysis; method in brief: as §1
[35] = molecular target: Nuclear body protein SP140 (Homo sapiens) (UniProt Q13342); test: Binding affinity to biotinylated SP140 (unknown origin) expressed in Escherichia coli at 0.2 to 1 uM by Biolayer Interferometric analysis; method in brief: as §1
[36] = molecular target: Transcription initiation factor TFIID subunit 1-like (Homo sapiens) (UniProt Q8IZX4); test: Binding affinity to biotinylated TAF1L bromodomain-2 (unknown origin) expressed in Escherichia coli at 0.2 to 1 uM by Biolayer Interferometric analysis; method in brief: as §1
[37] = molecular target: Bromodomain and WD repeat-containing protein 3 (Homo sapiens) (UniProt Q6RI45); test: Binding affinity to biotinylated BRWD3 bromodomain-2 (unknown origin) expressed in Escherichia coli at 0.2 to 1 uM by Biolayer Interferometric analysis; method in brief: as §1
[38] = molecular target: Tyrosine-protein kinase BAZ1B (Homo sapiens) (UniProt Q9UIG0); test: Binding affinity to biotinylated BAZ1B (unknown origin) expressed in Escherichia coli at 0.2 to 1 uM by Biolayer Interferometric analysis; method in brief: as §1
[39] = molecular target: Bromodomain-containing protein 9 (Homo sapiens) (UniProt Q9H8M2); test: Binding affinity to biotinylated C-terminal Avi/His-TEV-fused BRD9 (unknown origin) expressed in Escherichia coli by isothermal titration calorimetric analysis

SMILES | Activity [1] | Activity [2] | Activity [3] | Activity [4] | Activity [5] | Activity [6] | Activity [7] | Activity [8] | Activity [9] | Activity [10] | Activity [11] | Activity [12] | Activity [13] | Activity [14] | Activity [16] | Activity [17] | Activity [18] | Activity [19] | Activity [20] | Activity [21] | other results
CCCOc1ccn2c(C(C)=O)cc(-c3cccc(OC)c3)c2c1 | inactive | inactive | inactive | inactive | inactive | inactive | inactive | inactive | inactive | inactive | inactive | inactive | inactive | inactive | inactive | inactive | inactive | inactive | inactive | inactive | Activity [15]: inactive; Activity [22]: inactive; Activity [23]: inactive; Activity [24]: inactive; Activity [25]: inactive; Activity [26]: inactive; Activity [27]: inactive; Activity (Peregrin (Homo sapiens)): inactive; Activity [28]: inactive; Activity [29]: inactive; Activity [30]: inactive; Activity [31]: inactive; Activity [32]: inactive; Activity [33]: inactive; Activity [34]: inactive; Activity [35]: inactive; Activity [36]: inactive; Activity [37]: inactive; Activity [38]: inactive
CCCOc1ccn2c(C(C)=O)cc(-c3ccccc3S(C)(=O)=O)c2c1 | inactive | inactive | inactive | inactive | inactive | inactive | inactive | inactive | inactive | inactive | inactive | inactive | inactive | inactive | inactive | inactive | inactive | inactive | inactive | inactive | Kb [39]: 0.826 ×10⁶ /M; Activity [22]: inactive; Activity [23]: inactive; Activity [24]: inactive; Activity [25]: inactive; Activity [26]: inactive; Activity [27]: inactive; Activity (Peregrin (Homo sapiens)): inactive; Activity [28]: inactive; Activity [29]: inactive; Activity [30]: inactive; Activity [31]: inactive; Activity [32]: inactive; Activity [33]: inactive; Activity [34]: inactive; Activity [35]: inactive; Activity [37]: inactive; Activity [38]: inactive
